# Source: ChEMBL document CHEMBL3871269, “Conjugates of podophyllotoxin and norcantharidin as dual inhibitors of topoisomeraseⅡ and protein phosphatase 2A” (Eur J Med Chem, 2016)
# Assay: Cytotoxicity against human A549 cells measured after 48 hrs by MTT assay
# Assay type: functional, cell-based
# Conditions: A549, 48 h
# Summary of the method: (§1)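 MTT growth assay; cells seeded at 5×10³/well in RPMI1640 with 10% heat-inactivated FBS, attached 4–6 h, then exposed to five concentrations (0.01–100 μM, compounds dissolved in saline) for 48 h at 37 °C, 5% CO₂. MTT added for 4 h, formazan dissolved in DMSO, absorbance read at 490 nm. IC50 taken from log plot of percent of control versus concentration; means ± SD of triplicate experiments.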
row,SMILES,IC50
1,COc1cc([C@@H]2c3cc4c(cc3[C@@H](NC(=O)[C@H](CC(C)C)N3C(=O)C5C6CCC(O6)C5C3=O)[C@H]3COC(=O)[C@H]23)OCO4)cc(OC)c1O (some centres not stated),8.11 µM

# Assay: Cytotoxicity against human HepG2 cells measured after 48 hrs by MTT assay
# Assay type: functional, cell-based
# Conditions: HepG2, 48 h
# Summary of the method: as §1
row,SMILES,IC50
1,COc1cc([C@@H]2c3cc4c(cc3[C@@H](NC(=O)[C@H](CC(C)C)N3C(=O)C5C6CCC(O6)C5C3=O)[C@H]3COC(=O)[C@H]23)OCO4)cc(OC)c1O (some centres not stated),10.5 µM

# Assay: Cytotoxicity against human HeLa cells measured after 48 hrs by MTT assay
# Assay type: functional, cell-based
# Conditions: not given
# Summary of the method: as §1
row,SMILES,IC50
1,COc1cc([C@@H]2c3cc4c(cc3[C@@H](NC(=O)[C@H](CC(C)C)N3C(=O)C5C6CCC(O6)C5C3=O)[C@H]3COC(=O)[C@H]23)OCO4)cc(OC)c1O (some centres not stated),> 100 µM

# Assay: Cytotoxicity against human HCT8 cells measured after 48 hrs by MTT assay
# Assay type: functional, cell-based
# Conditions: HCT-8, 48 h
# Summary of the method: as §1
row,SMILES,IC50
1,COc1cc([C@@H]2c3cc4c(cc3[C@@H](NC(=O)[C@H](CC(C)C)N3C(=O)C5C6CCC(O6)C5C3=O)[C@H]3COC(=O)[C@H]23)OCO4)cc(OC)c1O (some centres not stated),21.4 µM

# Assay: Cytotoxicity against human WI38 cells measured after 48 hrs by MTT assay
# Assay type: toxicity, cell-based, WI-38
# Conditions: not given
# Summary of the method: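 MTT growth inhibition in WI-38 lung fibroblasts. Cells seeded at 5×10³/well in RPMI1640 with 10% heat-inactivated FBS, attached 4–6 h, then exposed 48 h at 37 °C, 5% CO₂ to five concentrations (0.01–100 μM, saline-dissolved). MTT 4 h, DMSO solubilisation, A490. IC50 from log plot of percent control vs concentration; triplicate, mean ± SD.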
row,SMILES,IC50 at 48 h
1,COc1cc([C@@H]2c3cc4c(cc3[C@@H](NC(=O)[C@H](CC(C)C)N3C(=O)C5C6CCC(O6)C5C3=O)[C@H]3COC(=O)[C@H]23)OCO4)cc(OC)c1O (some centres not stated),21.9 µM

# Assay: Octanol-water partition coefficient, log P of the compound
# Assay type: physicochemical
# Conditions: read-out: logP
# Summary of the method: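 Partition coefficient P = compound concentration in 1-octanol / compound concentration in water.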
row,SMILES,logP
1,COc1cc([C@@H]2c3cc4c(cc3[C@@H](NC(=O)[C@H](CC(C)C)N3C(=O)C5C6CCC(O6)C5C3=O)[C@H]3COC(=O)[C@H]23)OCO4)cc(OC)c1O (some centres not stated),1.83

# Assay: Inhibition of human RBC PP2A assessed as reduction in free phosphate ion release using Lys-Arg-pThr-Ile-Arg as substrate preincubated for 10 mins followed by substrate addition measured after 60 mins by malachite green method
# Conditions: not given
# Summary of the method: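 Purified PP2A (0.6 mU/well) preincubated with inhibitor 10 min at 37 °C. Reaction started with 200 μM Lys-Arg-pThr-Ile-Arg in 50 mM Tris-HCl pH 7.0, 100 μM CaCl₂; 60 min at room temperature. Released phosphate read by malachite green at 650 nm after 10 min; enzyme-plus-buffer blanks. IC50 from dose–response; mean of three independent experiments in duplicate.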
row,SMILES,IC50
1,COc1cc([C@@H]2c3cc4c(cc3[C@@H](NC(=O)[C@H](CC(C)C)N3C(=O)C5C6CCC(O6)C5C3=O)[C@H]3COC(=O)[C@H]23)OCO4)cc(OC)c1O (some centres not stated),> 100 µM
